In ChEMBL document CHEMBL2439972, “Synthesis, pharmacological and structural characterization, and thermodynamic aspects of GluA2-positive allosteric modulators with a 3,4-dihydro-2H-1,2,4-benzothiadiazine 1,1-dioxide scaffold” (J Med Chem, 2013):

Columns and labels:
[1] = molecular target: Glutamate receptor 2 (Rattus norvegicus) (UniProt P19491); experiment: Positive allosteric modulation of GluA2 receptor in rat embryonic cortex neuron assessed as increase of AMPA-induced membrane depolarization by fluorescence assay relative to AMPA
Glutamate receptor 2 (Rattus norvegicus), sequence (P19491 whole entry): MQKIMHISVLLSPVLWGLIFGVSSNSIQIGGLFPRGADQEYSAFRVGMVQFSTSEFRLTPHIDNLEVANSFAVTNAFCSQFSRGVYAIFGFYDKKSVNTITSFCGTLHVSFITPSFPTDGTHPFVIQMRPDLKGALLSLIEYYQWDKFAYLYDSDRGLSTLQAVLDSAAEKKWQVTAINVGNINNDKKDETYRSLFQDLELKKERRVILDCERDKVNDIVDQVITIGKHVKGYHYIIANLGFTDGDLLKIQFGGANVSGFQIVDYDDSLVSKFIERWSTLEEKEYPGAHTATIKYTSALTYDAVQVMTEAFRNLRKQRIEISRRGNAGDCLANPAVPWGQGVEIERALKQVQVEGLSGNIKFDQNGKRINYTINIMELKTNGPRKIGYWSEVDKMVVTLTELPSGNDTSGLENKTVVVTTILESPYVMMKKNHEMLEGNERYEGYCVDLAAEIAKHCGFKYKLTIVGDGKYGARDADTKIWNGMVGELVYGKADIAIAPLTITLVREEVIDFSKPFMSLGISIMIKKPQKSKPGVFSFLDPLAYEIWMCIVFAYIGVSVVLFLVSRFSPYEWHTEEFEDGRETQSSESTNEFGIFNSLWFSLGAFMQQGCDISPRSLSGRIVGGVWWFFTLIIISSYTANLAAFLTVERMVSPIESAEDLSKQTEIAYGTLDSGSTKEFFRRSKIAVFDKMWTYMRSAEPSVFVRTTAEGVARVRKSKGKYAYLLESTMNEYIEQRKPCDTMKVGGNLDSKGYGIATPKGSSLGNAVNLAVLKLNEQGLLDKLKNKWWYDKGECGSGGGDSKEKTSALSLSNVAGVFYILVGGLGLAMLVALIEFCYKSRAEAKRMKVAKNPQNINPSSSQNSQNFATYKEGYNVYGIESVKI
Procedure, shortened: (§1)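 Rat E16 cortical cells cultured 18 days (37 °C, 5% CO2) were loaded with membrane-potential dye for 1 h at room temperature and read on an imaging plate reader. After a 10 s baseline, AMPA (300 μM) was added for 3 min, then compound plus AMPA for 3 min. Signal was averaged over the last 15 s, as area under the curve. Outputs: EC2× (2-fold increase), EC50, Emax relative to AMPA alone (×1). Mean ± SEM (n).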

[2] = molecular target: Glutamate receptor 2 (Rattus norvegicus) (UniProt P19491); experiment: Positive allosteric modulation of GluA2 receptor in rat embryonic cortex neuron assessed as concentration required to 2 fold increase of AMPA-induced membrane depolarization by fluorescence assay; procedure, shortened: as §1
Glutamate receptor 2 [3] = molecular target: T1, Glutamate receptor 2 (Rattus norvegicus, UniProt P19491); experiment: Positive allosteric modulation of GluA2 receptor in rat embryonic cortex neuron assessed as increase of AMPA-induced membrane depolarization by fluorescence assay; procedure, shortened: as §1
T1 sequence (P19491 whole entry): as above

[4] = molecular target: Glutamate receptor 2 (Rattus norvegicus) (UniProt P19491); experiment: Positive allosteric modulation of GluA2 receptor in rat embryonic cortex neuron assessed as concentration required to 2 fold increase of AMPA-induced membrane depolarization by FLIPR assay
Procedure, shortened: (§2)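 FLIPR version of the membrane-potential dye assay on primary rat embryonic cortical neurons, same principle on a different plate reader. Measures depolarization evoked by 300 μM AMPA. Outputs: EC2× (modulator concentration doubling the AMPA response), EC50, Emax normalized to the AMPA response (×1).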

Glutamate receptor 2 [5] = molecular target: T1, Glutamate receptor 2; experiment: Positive allosteric modulation of GluA2 receptor in rat embryonic cortex neuron assessed as increase of AMPA-induced membrane depolarization by FLIPR assay; procedure, shortened: as §2
[6] = molecular target: Glutamate receptor 2 (Rattus norvegicus) (UniProt P19491); experiment: Positive allosteric modulation of GluA2 receptor in rat embryonic cortex neuron assessed as increase of AMPA-induced membrane depolarization by FLIPR assay relative to AMPA; procedure, shortened: as §2
[7] = Positive allosteric modulation of GluA2 receptor (unknown origin) expressed in Xenopus laevis oocytes assessed as concentration required to 2 fold increase of AMPA-induced membrane depolarization by voltage clamp assay; conditions: Oocyte
[8] = Binding affinity to rat LBD of GluA2 receptor L483Y and N754S mutant at 243 uM by isothermal titration calorimetry analysis

Row | fold change (FC) [1] | Activity [2] [µM] | EC50 (Glutamate receptor 2 [3]) [µM] | Activity [4] [µM] | EC50 (Glutamate receptor 2 [5]) [µM] | fold change (FC) [6] | Activity [7] [µM] | Kd [8] [µM] | Compound
1 | 8.5 | 0.73 | 4.17 | – | – | – | – | – | O=S1(=O)NCN(C2CC2)c2ccccc21
2 | – | – | – | 14 | 22.5 | 7 | – | – | O=[N+]([O-])c1ccc2c(c1)S(=O)(=O)NCN2C1CC1
3 | 9.2 | 0.47 | 2.5 | – | – | – | – | – | N#Cc1ccc2c(c1)S(=O)(=O)NCN2C1CC1
4 | 8.7 | 5.13 | – | – | – | – | – | – | Cc1ccc2c(c1)S(=O)(=O)NCN2C1CC1
5 | 10.9 | 0.75 | 3.13 | – | – | – | 0.8 | – | O=S1(=O)NCN(C2CC2)c2ccc(Cl)cc21
6 | 15 | 0.27 | 0.9 | – | – | – | – | 0.35 | O=S1(=O)NCN(C2CC2)c2ccc(F)cc21
7 | – | > 100 | – | – | – | – | – | – | O=S1(=O)NCN(C2CC2)c2ccc(C(F)(F)F)cc21
8 | 9.3 | 1.27 | 4.83 | – | – | – | – | – | O=S1(=O)NCN(C2CC2)c2ccc(Br)cc21
